Experiment [1] deals with mice. The experiment in a line: Head twitch response. Format: in vivo, mouse. Conditions: for HTR response: 15 min period.
Experiment [2] has as its target T1, 5-HT2A receptor (Homo sapiens, UniProt P28223). The experiment in a line: G protein. The class given is cell-based. Conditions: for decrease in potency versus the alpha-methyl (DOx) counterpart: Gq dissociation (Gq versus G11 for Ariadne/DOM).
Target sequence in this assay (P28223 whole entry): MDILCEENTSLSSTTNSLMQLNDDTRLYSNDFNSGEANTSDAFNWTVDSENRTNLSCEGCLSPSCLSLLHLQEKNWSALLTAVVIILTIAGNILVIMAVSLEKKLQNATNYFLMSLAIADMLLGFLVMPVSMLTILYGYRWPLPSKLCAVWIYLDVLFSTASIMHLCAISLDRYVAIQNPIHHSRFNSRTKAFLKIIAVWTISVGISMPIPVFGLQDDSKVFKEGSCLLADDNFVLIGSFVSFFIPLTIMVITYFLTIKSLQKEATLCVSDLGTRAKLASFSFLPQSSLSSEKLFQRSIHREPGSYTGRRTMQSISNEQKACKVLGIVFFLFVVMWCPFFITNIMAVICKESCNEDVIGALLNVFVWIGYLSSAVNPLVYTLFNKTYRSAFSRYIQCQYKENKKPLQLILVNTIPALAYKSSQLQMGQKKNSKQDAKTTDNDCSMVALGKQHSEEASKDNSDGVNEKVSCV
Experiment [3] concerns the target 5-HT2B receptor (Homo sapiens, UniProt P41595). The experiment in a line: G protein. The class given is cell-based. The note with it: Gq dissociation.
Experiment [4] relates to humans. The note with it: cited from earlier work.
The target in experiment [5] is T1, 5-HT2A receptor. The experiment in a line: β-arrestin2 recruitment BRET assay. Format: cell-based. A general note: Activated receptors often draw arrestin, which recruitment assays turn into a signal.
Target sequence in this assay (P32121 whole entry): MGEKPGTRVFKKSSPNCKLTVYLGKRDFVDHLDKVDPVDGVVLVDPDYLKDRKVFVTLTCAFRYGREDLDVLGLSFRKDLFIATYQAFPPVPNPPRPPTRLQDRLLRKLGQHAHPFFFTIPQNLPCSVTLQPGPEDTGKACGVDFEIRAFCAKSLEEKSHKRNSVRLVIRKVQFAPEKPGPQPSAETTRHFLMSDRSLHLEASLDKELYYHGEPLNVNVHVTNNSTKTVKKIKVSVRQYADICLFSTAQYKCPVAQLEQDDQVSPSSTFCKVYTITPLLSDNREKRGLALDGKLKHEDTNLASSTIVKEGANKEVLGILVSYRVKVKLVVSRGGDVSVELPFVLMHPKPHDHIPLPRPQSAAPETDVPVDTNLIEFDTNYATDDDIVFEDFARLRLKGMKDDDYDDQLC
Target sequence in this assay (P28223 whole entry): as the sequence (P28223 whole entry) above
Experiment [6] relates to 5-HT2A receptors. The note with it: cited from earlier work.
For experiment [7], the system named is 5-HT2A receptors. The note with it: cited from earlier work. This is another data set of the same source.
Experiment [8] relates to mice. Conditions: cited from earlier work.
Experiment [9] has as its system 5-HT2C receptors. Conditions: cited from earlier work.
The target of experiment [10] is T1, 5-HT2A receptor. The experiment in a line: Calcium flux assay. The class given is cell-based. In short, it runs like this:
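Flp-In 293 T-Rex cells stably carry tetracycline-inducible human 5-HT2A or 5-HT2C. Expression is induced with tetracycline (2 ug/mL) the day before, with about 7,500 cells/well in 1% dialyzed FBS. Cells are loaded with Fluo-4 Direct for 1 h at 37°C in HBSS/20 mM HEPES pH 7.4 with 2.5 mM probenecid, then held 15 min at RT. Fluorescence is read 10 s baseline, then 5-10 min after drug. Peak fold-over-basal or AUC is normalized to % 5-HT, with EC50/Emax from nonlinear regression.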
Target sequence in this assay (P28223 whole entry): as above

Experiment [11] has as its target T1, 5-HT2A receptor. The experiment in a line: Radioligand displacement assay. The class given is binding. Conditions: standard radioligand 125I-DOI. For orientation: In a radioligand displacement assay an active substance lowers the binding of a labelled ligand.
Target sequence in this assay (P28223 whole entry): as above
Experiment [12] deals with mice. The experiment in a line: Open field test. The note with it: mouse, in vivo. Format: in vivo, mouse.
[13] abbreviates: phosphoinositide turnover ref 40.

By Emax is commonly meant the maximal effect, on the per cent scale that the assay sets. A word on the EC50: it is the concentration giving half of the maximal effect. Usually Ki stands for a dissociation constant, usually derived from enzyme kinetics or from competition with a known ligand.

Sequence of 5-HT2B receptor (P41595 whole entry): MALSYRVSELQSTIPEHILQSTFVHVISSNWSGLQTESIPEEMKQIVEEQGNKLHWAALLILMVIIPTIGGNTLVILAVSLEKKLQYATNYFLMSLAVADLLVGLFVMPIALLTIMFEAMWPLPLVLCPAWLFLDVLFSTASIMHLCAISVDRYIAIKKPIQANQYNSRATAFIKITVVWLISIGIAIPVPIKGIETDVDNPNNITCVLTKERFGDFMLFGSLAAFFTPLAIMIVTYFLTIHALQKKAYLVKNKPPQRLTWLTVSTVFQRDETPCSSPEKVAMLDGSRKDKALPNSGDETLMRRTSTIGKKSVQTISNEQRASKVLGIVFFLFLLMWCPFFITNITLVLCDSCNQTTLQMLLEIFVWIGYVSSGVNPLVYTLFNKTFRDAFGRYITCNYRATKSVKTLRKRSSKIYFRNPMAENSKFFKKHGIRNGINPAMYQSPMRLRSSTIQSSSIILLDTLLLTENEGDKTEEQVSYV

Consider `CCC(N)Cc1cc(OC)c(COC)cc1OC` (stereo not drawn) [4C-MOM], for which, in experiment [1] (s.c.), the HTR response result is “only residual HTR”. The “less potent at 5-HT2A compared to Ariadne” value in [2] (Gq dissociation) is “approximately 2 fold”. Further, the “potency at 5-HT2B compared to Ariadne” value in [3] is “twice as potent”.

Take `CCC(N)Cc1cc(OC)c(C)cc1OC.Cl` (stereo not drawn) [Ariadne hydrochloride]: the “subjective effect (online experience report)” value in experiment [4] (50 mg oral plus 25 mg at 90 min, person 77 kg ref 35) is “MDMA-like effect but no psychedelic effects”.

Turning to `CCCc1cc(OC)c(CC(N)CC)cc1OC` (stereo not drawn) [4C-Pr], in experiment [5], the “decrease in potency versus the alpha-methyl (DOx) counterpart” value (from here on “decrease … (DOx) counterpart”) came to 10 fold and the “drop in efficacy versus the alpha-methyl (DOx) counterpart” value came out at 15%. In [2] (Gq dissociation), the “loss in efficacy versus the alpha-methyl (DOx) counterpart” value turned out to be 15%. The “decrease … (DOx) counterpart” value in [2] is 20-30 fold.

In the case of `COc1cc(CC(C)N)c(OC)cc1I` (stereo not drawn) [DOI, reference compound], the “increase in Gq dissociation potency compared to DOM” value in experiment [2] (Gq dissociation) was 20- to 30 fold.

With `CCN(CC)CCc1c[nH]c2ccccc12` [DET, diethyltryptamine], in [6] (setting [13]), the Emax is 82%. In addition, the “affinity for 5-HT2A receptors, DET versus 6F-DET” value in experiment [7] was “nearly identical affinity”.

Regarding `CN(C)CCc1c[nH]c2cccc(O)c12` [psilocin], the HTR counts in [8] is 15-25 HTR events per 15 min. In addition, in experiment [6], the “greater signaling potency in comparison to 6F-DET” value is 15 fold. Also, in experiment [6] (depending on the specific readout), the signaling efficacy was 50-70%. The “greater affinity in comparison to 6F-DET” value in experiment [9] is 10 fold.

In [5] (normalized to 5-HT), `COc1cc(CC(C)N)c(OC)cc1C` (stereo not drawn) [DOM, 2,5-dimethoxy-4-methyl-amphetamine, reference compound] registered an efficacy of 103%. Also, the Emax in experiment [2] (read-out: Emax (Gq)) turned out to be 96%. In experiment [4], the “dose producing classic hallucinogen effects” value was more than 3 mg and the “dose producing detectable psychoactive, sub-hallucinogenic effects” value was 1 to 3 mg. Moreover, the “potency relative to mescaline in humans” value in experiment [4] (per oral administration ref 6) was “approximately 100 times”.

Consider `CCCC(N)Cc1cc(OC)c(C)cc1OC` (stereo not drawn) [5C-D], for which the HTR response entry in experiment [1] (s.c.) was “indistinguishable from vehicle”. Also, in [2] (Figure 3D signaling assays), the “decrease in potency relative to Ariadne” value is on record as ~ 2 fold and the “drop in efficacy relative to Ariadne” value is ~ 15%.

As to `CCC(N)Cc1cc(OC)c(C(F)(F)F)cc1OC` (stereo not drawn) [4C-TFM], the “HTR after pretreatment with 5-HT2A antagonist MDL100,907 (volinanserin)” value in experiment [1] (MDL100907 0.01 and 0.032 mg/kg ip 15 min prior) was “completely inhibited”.

As to `CCC(N)Cc1cc(OC)c(I)cc1OC` (stereo not drawn) [iodo-Ariadne], in experiment [5], the “decrease … (DOx) counterpart” value turned out to be 5 fold and the “drop in efficacy versus the alpha-methyl (DOx) counterpart” value turned out to be 20%. In [2] (Gq dissociation), the “increase in potency compared to Ariadne” value is reported as more than 10 fold and the “loss in efficacy versus the alpha-methyl (DOx) counterpart” value came to 10%. For the same compound, the “decrease … (DOx) counterpart” value in [2] was 10 fold. For the same compound, the EC50 in [2] (read-out: EC50 (Gq), Gq dissociation BRET) amounted to 16 nM.

For `CN(C)CCc1c[nH]c2cccc(OP(=O)(O)O)c12` [psilocybin], in experiment [8], the HTR counts is 15-25 HTR events per 15 min.

As to `CCN(CC)CCc1c[nH]c2cc(F)ccc12` [6F-DET, 6-fluoro-diethyltryptamine], in experiment [6] (setting [13]), the Emax is 63%, the “drop in efficacy versus DET” value is listed as 20% and the “weaker signaling potency (EC50 values) versus DET” value is 6 fold. Also, the “affinity for 5-HT2A receptors, DET versus 6F-DET” value in [7] is given as “nearly identical affinity”.

In the case of `CC[C@H](N)Cc1cc(OC)c(C)cc1OC` [(S)-Ariadne], in experiment [10] (read-out: EC50 (calcium flux)), the EC50 was found to be 132 nM. In experiment [10] (relative to 5-HT), the “Emax (calcium flux)” value was 63%. For the same compound, in experiment [11], the affinity corresponds to a Ki of 220 nM.

Consider `CCCc1cc(OC)c(CC(C)N)cc1OC` (stereo not drawn) [DOPR, reference compound], for which, in experiment [1] (s.c.), the “dose of peak (maximum) HTR” value is listed as 1 mg/kg and the “time to maximum HTR frequency post-drug administration” value stood at 10 min. Also, in experiment [2] (Gq dissociation), the “increase in Gq dissociation potency compared to DOM” value is on record as 20- to 30 fold. For the same compound, the “time in the center of the arena” value in [12] is on record as “trend for spending less time in the center of the arena”.

The values above are taken from publication PMC10147382 (ACS chemical neuroscience, 2022).
